Source: ChEMBL document CHEMBL1145027, “Design and synthesis of statine-based cell-permeable peptidomimetic inhibitors of human beta-secretase” (J Med Chem, 2003)
Where a SMILES comes first, the peptide text is derived from it. [ ]: non-standard residue; d: D form. Sta = CC(C)C[C@H](N)[C@@H](O)CC(=O)O

The molecules below were run against Beta-secretase 1 (Homo sapiens, UniProt P56817) (assay: Inhibition of human beta-secretase (BACE) in MBP-C125 assay).
Chain of Beta-secretase 1 (P56817 whole entry, the tested form may be a part): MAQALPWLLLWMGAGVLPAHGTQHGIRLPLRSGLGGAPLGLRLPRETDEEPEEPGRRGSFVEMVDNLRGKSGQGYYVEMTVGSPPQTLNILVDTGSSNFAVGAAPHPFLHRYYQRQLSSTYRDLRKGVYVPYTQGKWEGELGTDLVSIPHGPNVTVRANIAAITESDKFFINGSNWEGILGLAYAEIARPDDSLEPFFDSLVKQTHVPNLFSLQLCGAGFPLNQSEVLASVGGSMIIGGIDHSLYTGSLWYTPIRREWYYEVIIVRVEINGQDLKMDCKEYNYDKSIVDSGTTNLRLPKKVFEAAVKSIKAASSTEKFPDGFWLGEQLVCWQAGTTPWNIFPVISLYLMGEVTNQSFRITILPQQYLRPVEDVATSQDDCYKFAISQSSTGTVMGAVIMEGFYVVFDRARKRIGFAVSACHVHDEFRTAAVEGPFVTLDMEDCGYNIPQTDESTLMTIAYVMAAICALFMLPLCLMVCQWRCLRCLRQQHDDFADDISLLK
Outline: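 BACE activity measured with maltose-binding protein fused C-125 (MBP-C125) substrate; IC50 taken as the concentration giving 50% inhibition of enzyme activity, averaged from two or more runs.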
Molecule `CC(C)C[C@H](NC(=O)C(O)c1cccc2ccccc12)[C@@H](O)CC(=O)N[C@H](C(=O)NC1C[C@@H](C(=O)O)C[C@@H](C(=O)O)C1)C(C)C` (stereo partly specified) has an IC50 of 3 µM.
With `CC(C)CC(NC(=O)c1ccc2ccccc2c1)[C@@H](O)CC(=O)N[C@@H](C(=O)N[C@H](C)C(=O)N[C@H](CCC(=O)O)C(=O)N[C@H](Cc1ccccc1)C(=O)O)C(C)C` (stereo partly specified) the IC50 was 48 µM.
In the case of `CC(C)CC(NC(=O)C(O)c1cccc2ccccc12)[C@@H](O)CC(=O)N[C@@H](C(=O)N[C@H](C)C(=O)N[C@H](CCC(=O)O)C(=O)N[C@H](Cc1ccccc1)C(=O)O)C(C)C` (stereo partly specified), the IC50 is reported as 4 µM.
Molecule `CSCC[C@H](NC(=O)[C@@H](NC(=O)OC(C)(C)C)C(C)C)C(=O)NC(CC(C)C)[C@@H](O)CC(=O)N[C@@H](C(=O)NCc1ccc(C(=O)O)cc1)C(C)C` (stereo partly specified) has an IC50 of 4 µM.
In the case of `CC(C)CC(NC(=O)Cc1ccccc1)[C@@H](O)CC(=O)N[C@@H](C(=O)N[C@H](C)C(=O)N[C@H](CCC(=O)O)C(=O)N[C@H](Cc1ccccc1)C(=O)O)C(C)C` (stereo partly specified), the IC50 is reported as 130 µM.
`CSCC[C@H](NC(=O)[C@@H](NC(=O)OC(C)(C)C)C(C)C)C(=O)NC(CC(C)C)[C@@H](O)CC(=O)N[C@@H](C(=O)NC1CCCCC1)C(C)C` (stereo partly specified) gave an IC50 of over 200 µM.
With `CC(C)CC(NC(=O)C(O)c1cccc(Oc2ccccc2)c1)[C@@H](O)CC(=O)N[C@@H](C(=O)N[C@H](C)C(=O)N[C@H](CCC(=O)O)C(=O)N[C@H](Cc1ccccc1)C(=O)O)C(C)C` (stereo partly specified) the IC50 was 6 µM.
`CSCC[C@H](NC(=O)[C@@H](NC(=O)OC(C)(C)C)C(C)C)C(=O)NC(CC(C)C)[C@@H](O)CC(=O)N[C@@H](C(=O)NCc1ccncc1)C(C)C` (stereo partly specified) gave an IC50 of over 100 µM.
Work on `CSCC[C@H](NC(=O)[C@@H](NC(=O)OC(C)(C)C)C(C)C)C(=O)NC(CC(C)C)[C@@H](O)CC(=O)N[C@@H](C(=O)NCc1cccc(C(=O)O)c1)C(C)C` (stereo partly specified) yielded an IC50 of 4 µM.
Molecule `CC(C)CC(NC(=O)Cc1ccc(-c2ccccc2)cc1)[C@@H](O)CC(=O)N[C@@H](C(=O)N[C@H](C)C(=O)N[C@H](CCC(=O)O)C(=O)N[C@H](Cc1ccccc1)C(=O)O)C(C)C` (stereo partly specified) has an IC50 of 56 µM.
With `CO[C@H](C(=O)NC(CC(C)C)[C@@H](O)CC(=O)N[C@@H](C(=O)N[C@H](C)C(=O)N[C@H](CCC(=O)O)C(=O)N[C@H](Cc1ccccc1)C(=O)O)C(C)C)c1ccccc1` (stereo partly specified) the IC50 was 28 µM.
`COc1cc(CC(=O)NC(CC(C)C)[C@@H](O)CC(=O)N[C@@H](C(=O)N[C@H](C)C(=O)N[C@H](CCC(=O)O)C(=O)N[C@H](Cc2ccccc2)C(=O)O)C(C)C)cc(OC)c1OC` (stereo partly specified) gave an IC50 of 94 µM.
Work on `COC(=O)[C@@H]1CC(NC(=O)[C@H](NC(=O)C[C@H](O)C(CC(C)C)NC(=O)[C@H](CCSC)NC(=O)[C@@H](NC(=O)OC(C)(C)C)C(C)C)C(C)C)C[C@H](C(=O)OC)C1` (stereo partly specified) yielded an IC50 of 10 µM.
`CC(C)CC(NC(=O)Cc1ccc(F)cc1F)[C@@H](O)CC(=O)N[C@@H](C(=O)N[C@H](C)C(=O)N[C@H](CCC(=O)O)C(=O)N[C@H](Cc1ccccc1)C(=O)O)C(C)C` (stereo partly specified) gave an IC50 of 140 µM.
For `COC(=O)CCCCC(=O)NC(CC(C)C)[C@@H](O)CC(=O)N[C@@H](C(=O)N[C@H](C)C(=O)N[C@H](CCC(=O)O)C(=O)N[C@H](Cc1ccccc1)C(=O)O)C(C)C` (stereo partly specified), the IC50 was 50 µM.
`CSCC[C@H](NC(=O)[C@@H](NC(=O)OC(C)(C)C)C(C)C)C(=O)NC(CC(C)C)[C@@H](O)CC(=O)N[C@@H](C(=O)NCc1ccccc1)C(C)C` (stereo partly specified) was tested, and the IC50 was over 200 µM.
In the case of `CC(C)C[C@H](NC(=O)C(O)c1ccccc1Br)[C@@H](O)CC(=O)N[C@H](C(=O)NCc1ccc(C(=O)O)cc1)C(C)C` (stereo partly specified), the IC50 is reported as 40 µM.
`CC(C)Cc1ccc(C(=O)NC(CC(C)C)[C@@H](O)CC(=O)N[C@@H](C(=O)N[C@H](C)C(=O)N[C@H](CCC(=O)O)C(=O)N[C@H](Cc2ccccc2)C(=O)O)C(C)C)cc1` (stereo partly specified) was tested, and the IC50 was 28 µM.
`CSCC[C@H](NC(=O)[C@@H](NC(=O)OC(C)(C)C)C(C)C)C(=O)NC(CC(C)C)[C@@H](O)CC(=O)N[C@@H](C(=O)NCc1ccc2c(c1)OCO2)C(C)C` (stereo partly specified) was tested, and the IC50 was over 100 µM.
Molecule `CSCC[C@H](NC(=O)[C@@H](NC(=O)OC(C)(C)C)C(C)C)C(=O)NC(CC(C)C)[C@@H](O)CC(=O)N[C@@H](C(=O)NO)C(C)C` (stereo partly specified) has an IC50 of 94 µM.
`CSCC[C@H](NC(=O)[C@@H](NC(=O)OC(C)(C)C)C(C)C)C(=O)NC(CC(C)C)[C@@H](O)CC(=O)N[C@@H](C(=O)NC1C[C@@H](C(=O)O)C[C@@H](C(=O)O)C1)C(C)C` (stereo partly specified) gave an IC50 of 0.3 µM.
`CC(C)CC(NC(=O)CCCOc1ccccc1)[C@@H](O)CC(=O)N[C@@H](C(=O)N[C@H](C)C(=O)N[C@H](CCC(=O)O)C(=O)N[C@H](Cc1ccccc1)C(=O)O)C(C)C` (stereo partly specified) showed an IC50 of 25 µM.
`CSCC[C@H](NC(=O)[C@@H](NC(=O)OC(C)(C)C)C(C)C)C(=O)NC(CC(C)C)[C@@H](O)CC(=O)N[C@@H](C(=O)NCc1cccc(OCC(=O)O)c1)C(C)C` (stereo partly specified) gave an IC50 of 5 µM.
`CC(C)CC(NC(=O)C(O)c1ccccc1Br)[C@@H](O)CC(=O)N[C@@H](C(=O)N[C@H](C)C(=O)N[C@H](CCC(=O)O)C(=O)N[C@H](Cc1ccccc1)C(=O)O)C(C)C` (stereo partly specified) showed an IC50 of 3 µM.
Molecule `CC(C)CC(NC(=O)C(O)c1ccccc1Oc1ccccc1)[C@@H](O)CC(=O)N[C@@H](C(=O)N[C@H](C)C(=O)N[C@H](CCC(=O)O)C(=O)N[C@H](Cc1ccccc1)C(=O)O)C(C)C` (stereo partly specified) has an IC50 of 14 µM.
For `COC(=O)CCCNC(=O)[C@H](NC(=O)C[C@H](O)C(CC(C)C)NC(=O)[C@H](CCSC)NC(=O)[C@@H](NC(=O)OC(C)(C)C)C(C)C)C(C)C` (stereo partly specified), the IC50 was 47 µM.
`CCCCNC(=O)[C@H](NC(=O)C[C@H](O)C(CC(C)C)NC(=O)[C@H](CCSC)NC(=O)[C@@H](NC(=O)OC(C)(C)C)C(C)C)C(C)C` (stereo partly specified) was tested, and the IC50 was over 200 µM.
`CCCCOc1ccc(C(=O)NC(CC(C)C)[C@@H](O)CC(=O)N[C@@H](C(=O)N[C@H](C)C(=O)N[C@H](CCC(=O)O)C(=O)N[C@H](Cc2ccccc2)C(=O)O)C(C)C)cc1` (stereo partly specified) was tested, and the IC50 was 27 µM.
In the case of `CC(C)CC(NC(=O)[C@@H](O)c1ccccc1)[C@@H](O)CC(=O)N[C@@H](C(=O)N[C@H](C)C(=O)N[C@H](CCC(=O)O)C(=O)N[C@H](Cc1ccccc1)C(=O)O)C(C)C` (stereo partly specified), the IC50 is reported as 17 µM.
`CO[C@](C)(C(=O)NC(CC(C)C)[C@@H](O)CC(=O)N[C@@H](C(=O)N[C@H](C)C(=O)N[C@H](CCC(=O)O)C(=O)N[C@H](Cc1ccccc1)C(=O)O)C(C)C)c1ccccc1` (stereo partly specified) was tested, and the IC50 was 41 µM.
For `CC(C)C[C@H](NC(=O)C(O)c1cccc2ccccc12)[C@@H](O)CC(=O)N[C@H](C(=O)NCc1ccc(C(=O)O)cc1)C(C)C` (stereo partly specified), the IC50 was 50 µM.
In the case of `CSCC[C@H](NC(=O)[C@@H](NC(=O)OC(C)(C)C)C(C)C)C(=O)NC(CC(C)C)[C@@H](O)CC(=O)N[C@@H](C(=O)NCCCC(=O)O)C(C)C` (stereo partly specified), the IC50 is reported as 47 µM.
Molecule `COC(=O)[C@@H]1CC(NC(=O)[C@@H](NC(=O)C[C@H](O)[C@H](CC(C)C)NC(=O)C(O)c2cccc3ccccc23)C(C)C)C[C@H](C(=O)OC)C1` (stereo partly specified) has an IC50 of 140 µM.
For `CC(C)CC(NC(=O)Cc1cccc2ccccc12)[C@@H](O)CC(=O)N[C@@H](C(=O)N[C@H](C)C(=O)N[C@H](CCC(=O)O)C(=O)N[C@H](Cc1ccccc1)C(=O)O)C(C)C` (stereo partly specified), the IC50 was 42 µM.
`CSCC[C@H](NC(=O)[C@@H](NC(=O)OC(C)(C)C)C(C)C)C(=O)NC(CC(C)C)[C@@H](O)CC(=O)N[C@@H](C(=O)NCCC(=O)O)C(C)C` (stereo partly specified) showed an IC50 of 30 µM.
Work on `CC(C)CC(NC(=O)C(O)c1ccccc1OCc1ccccc1)[C@@H](O)CC(=O)N[C@@H](C(=O)N[C@H](C)C(=O)N[C@H](CCC(=O)O)C(=O)N[C@H](Cc1ccccc1)C(=O)O)C(C)C` (stereo partly specified) yielded an IC50 of 11 µM.
Molecule `CSCC[C@H](NC(=O)[C@@H](NC(C)=O)C(C)C)C(=O)N[C@@H](CC(C)C)[C@@H](O)CC(=O)N[C@H](C(=O)N[C@@H](C)C(=O)N[C@@H](CCC(=O)O)C(=O)N[C@@H](Cc1ccccc1)C(=O)O)C(C)C` (Ac-VM[Sta]VAEF-OH) has an IC50 of 0.3 µM.
With `COC(=O)[C@@H]1CC(NC(=O)[C@H](NC(=O)C[C@H](O)[C@@H](Cc2cc(F)cc(F)c2)NC(=O)C(O)c2ccccc2-c2ccccc2)C(C)C)C[C@H](C(=O)OC)C1` (single isomer, unassigned; isomer 1) the IC50 was 0.12 µM.
Molecule `COC(=O)[C@@H]1CC(NC(=O)[C@H](NC(=O)C[C@H](O)[C@@H](Cc2cc(F)cc(F)c2)NC(=O)C(O)c2ccccc2-c2ccccc2)C(C)C)C[C@H](C(=O)OC)C1` (single isomer, unassigned; isomer 2) has an IC50 of 10 µM.

What follows are molecules tested on HEK293 (assay: Inhibition of A beta-secretion in transfected human embryonic kidney (HEK293) cells).
Format: functional, cell-based
Outline: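 Transfected HEK-293 cells incubated with inhibitor; Aβ secretion measured and EC50 taken as the concentration giving 50% inhibition of Aβ production.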
Molecule `COC(=O)[C@@H]1CC(NC(=O)[C@H](NC(=O)C[C@H](O)[C@@H](Cc2cc(F)cc(F)c2)NC(=O)C(O)c2ccccc2-c2ccccc2)C(C)C)C[C@H](C(=O)OC)C1` (single isomer, unassigned; isomer 1) has an EC50 of 4 µM.
`COC(=O)[C@@H]1CC(NC(=O)[C@H](NC(=O)C[C@H](O)[C@@H](Cc2cc(F)cc(F)c2)NC(=O)C(O)c2ccccc2-c2ccccc2)C(C)C)C[C@H](C(=O)OC)C1` (single isomer, unassigned; isomer 2) gave an EC50 of over 10 µM.
